According to ChEMBL document CHEMBL1123670, “Inhibitors of cyclic AMP phosphodiesterase. 2. Structural variations of N-cyclohexyl-N-methyl-4-[(1,2,3,5-tetrahydro- 2-oxoimidazo[2,1-b]quinazolin-7-yl)-oxy]butyramide (RS-82856)” (J Med Chem, 1987):

Legend:
Homo sapiens [1] = species on record: Homo sapiens; test: Inhibition of ADP-induced platelet aggregation at 100 uM concentration; assay type: functional
[2] = biological target: T1, Phosphodiesterase; PDE3 & PDE4 (Homo sapiens) (UniProt P27815+Q14432+Q08499+Q07343+Q13370+Q08493); test: In vivo inhibition of cyclic AMP phosphodiesterase from dog heart
Method in brief: (§1)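 Cyclic AMP phosphodiesterase prepared from human platelets (IC50, nM) or from rat or dog heart tissue (IC25, nM). Each agent tested at five inhibitor concentrations in triplicate. IC50/IC25 read graphically from the dose-response curve.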

Phosphodiesterase 3 [3] = biological target: T2, Phosphodiesterase 3 (Homo sapiens, UniProt Q14432+Q13370); test: In vitro inhibition of cyclic AMP phosphodiesterase from human platelets
[4] = In vivo inhibition of cyclic AMP phosphodiesterase from rat heart; conditions: in the assay text read “In vitro” for “In vivo”; method in brief: as §1
Homo sapiens [5] = species on record: Homo sapiens; test: Ratio of IC50 of inhibition of platelet aggregation to IC50 of inhibition of platelet PDE; assay type: functional
Method in brief: (§2)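 Efficacy index is the IC50 for inhibition of ADP-induced platelet aggregation divided by the IC50 for human platelet PDE inhibition. Both IC50s come from graphical dose-response curves (five concentrations, triplicate).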

Homo sapiens [6] = species on record: Homo sapiens; test: Ratio of IC50 of inhibition of platelet aggregation to IC50 of inhibition of platelet PDE (Efficacy index); assay type: functional; method in brief: as §2
Phosphodiesterase 3 [7] = biological target: T2, Phosphodiesterase 3; test: Inhibition of human platelet cAMP phosphodiesterase; method in brief: as §1
[8] = Inhibition of ADP-induced platelet aggregation; assay type: functional
Method in brief: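 ADP-induced platelet aggregation. Read-out is the rate of change in percentage transmission of the primary aggregation phase after 5 min incubation. Each agent tested at five concentrations in triplicate, with experiments repeated at least twice using platelets from different donors. IC50 (μM) determined graphically.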

[9] = biological target: T1, Phosphodiesterase; PDE3 & PDE4 (Homo sapiens); test: Inhibition of canine cardiac cAMP phosphodiesterase; assay type: protein assay; conditions: Canis lupus familiaris; target entry is the homologue from another species; method in brief: as §1
Phosphodiesterase 3 [10] = biological target: T2, Phosphodiesterase 3; test: Inhibition of human platelet cAMP phosphodiesterase, 20% inhibition at E-4M
Phosphodiesterase 3 [11] = biological target: T2, Phosphodiesterase 3; test: Inhibition of human platelet cAMP phosphodiesterase at 10e-4 M
[12] = Canis lupus familiaris; target entry is the homologue from another species; in the assay text read “In vitro” for “In vivo”
[13] = Canis lupus familiaris; in the assay text read “In vitro” for “In vivo”; target entry is the homologue from another species

SMILES | IC50 (Homo sapiens [1]) | IC50 (Phosphodiesterase 3 [3]) | IC50 [8] | IC25 [4] | Ratio (Homo sapiens [6]) | also measured
O=C(O)CCCOc1ccc2c(c1)CN1CC(=O)NC1=N2 | Not Active | 0.28 µM |  |  |  | IC25 [2, 12]: 0.13 µM
CN(C(=O)CCCOc1ccc2nc3n(c(=O)c2c1)CCN3)C1CCCCC1 | Not Active | 25 µM |  | 3.7 µM |  | 
CN(C(=O)CCC[S+]([O-])c1ccc2c(c1)CN1CC(=O)NC1=N2)C1CCCCC1 (stereo unspecified) | Not Active | 1.7 µM |  |  |  | IC25 [2, 13]: 6.2 µM
CNC(=O)CCCOc1ccc2c(c1)CN1CC(=O)NC1=N2 | Not Active | 1.6 µM |  |  |  | IC25 [2, 12]: 1.3 µM
COc1ccc(C(=O)N2CCN(c3ccc4c(c3)CCC(=O)N4)CC2)cc1OC [VESNARINONE] |  | 6.2 µM |  |  |  | Ratio (Homo sapiens [5]): 608
O=C1CN2Cc3cc(OCCCC(=O)N(C4CCCCC4)C4CCCCC4)ccc3N=C2N1 |  | 0.00145 µM | 0.42 µM | 0.016 µM | 300 | 
O=C1CN2Cc3cc(OCCCC(=O)N4CCOCC4)ccc3N=C2N1 |  | 1.6 µM | 53 µM | 7 µM | 33 | 
CN(Cc1ccccc1)C(=O)CCCOc1ccc2c(c1)CN1CC(=O)NC1=N2 |  | 0.026 µM | 0.98 µM | 0.24 µM | 38 | 
COC1=NC2=Nc3ccc(OCCCC(=O)N(C)C4CCCCC4)cc3CN2C1 | Not Active | 9.6 µM |  |  |  | IC25 [2, 12]: 2.7 µM
CN(C(=O)CCCOc1ccc2nc3n(c(=O)c2c1)CC(=O)N3)C1CCCCC1 | Not Active | 5.4 µM |  | 2.9 µM |  | 
CN(C(=O)CCCOc1ccc2c(c1)CN1CC(=O)NC1=N2)c1ccccc1 |  | 0.026 µM | 0.39 µM | 0.35 µM | 15 | 
O=C1CN2Cc3cc(OCCCC(=O)N(CCO)C4CCCCC4)ccc3N=C2N1 |  | 0.0125 µM | 2.85 µM | 0.07 µM | 228 | 
O=C(O)CN(C(=O)CCCOc1ccc2c(c1)CN1CC(=O)NC1=N2)C1CCCCC1 |  | 0.005 µM | 5.2 µM | 0.1 µM | 1040 | 
CN(C(=O)CCCOc1cccc2c1NC1=NC(=O)CN1C2)C1CCCCC1 | Not Active |  |  |  |  | IC50 (Phosphodiesterase 3 [10]): > 100 µM; IC25 [2, 13]: 1.6 µM; inhibition (Phosphodiesterase 3 [11]): 20%
CN(C(=O)CCCOc1ccc2c(c1)CN1CC(=O)NC1=N2)C(c1ccccc1)c1ccccc1 |  | 0.015 µM | 9.2 µM | 0.06 µM | 613 | 

Second part, led by results:

IC50 (Homo sapiens [1]) | IC50 (Phosphodiesterase 3 [3]) | IC50 [8] | SMILES | IC25 [4] | Ratio (Homo sapiens [6]) | also measured
Not Active | 3.3 µM |  | CN(C(=O)CCCOc1ccc2c(c1)CN1C(=N2)NC(=O)[C@H]1c1ccccc1)C1CCCCC1 |  |  | IC25 [2, 12]: 3.3 µM
Not Active | > 10 µM |  | CN(C(=O)CCCOc1ccc2c(c1)CN1C(=N2)NC(=O)[C@@H]1Cc1ccccc1)C1CCCCC1 |  |  | IC25 [2, 12]: > 10 µM
 |  | 0.11 µM | CN(C(=O)CCCOc1ccc2c(c1)CN1CC(=O)NC1=N2)C1CCCCC1 [LIXAZINONE] |  | 10.8 | IC50 (Phosphodiesterase 3 [7]): 0.0102 µM; IC25 [9]: 0.0041 µM
 | 0.016 µM | 4.6 µM | CN(C(=O)CCCCCCOc1ccc2c(c1)CN1CC(=O)NC1=N2)C1CCCCC1 | 0.045 µM | 287 | 
Not Active | 0.5 µM |  | CN(C(=O)CCCOc1ccc2c(c1)CN1NC(=O)NC1=N2)C1CCCCC1 |  |  | IC25 [2, 13]: 0.18 µM
Not Active | > 10 µM |  | CC(C)[C@H]1C(=O)NC2=Nc3ccc(OCCCC(=O)N(C)C4CCCCC4)cc3CN21 |  |  | IC25 [2, 13]: 6.4 µM
Not Active | 10 µM |  | CC(C)[C@@H]1C(=O)NC2=Nc3ccc(OCCCC(=O)N(C)C4CCCCC4)cc3CN21 |  |  | IC25 [2, 12]: 6 µM
Not Active | > 10 µM |  | CN(C(=O)CCCOc1ccc2c(c1)CN1C(=N2)NC(=O)[C@H]1Cc1ccccc1)C1CCCCC1 |  |  | IC25 [2, 12]: > 10 µM
 | 0.012 µM | 1.9 µM | CN(C(=O)CCCCCOc1ccc2c(c1)CN1CC(=O)NC1=N2)C1CCCCC1 | 0.021 µM | 158 | 
Not Active | 3.8 µM |  | CN(C(=O)CCCOc1ccc2c(c1)CN1C(=N2)NC(=O)[C@@H]1c1ccccc1)C1CCCCC1 |  |  | IC25 [2, 12]: 4.2 µM
Not Active | 27 µM |  | CN(C(=O)CCCOc1ccc2c(c1)CN1CCNC1=N2)C1CCCCC1 |  |  | IC25 [2, 13]: 21 µM
Not Active | 76 µM |  | CN1C(=O)CN2Cc3cc(OCCCC(=O)N(C)C4CCCCC4)ccc3N=C21 |  |  | IC25 [2, 13]: 39 µM
